Compound activity (PubChem BioAssay)
INS-1E GSIS act: GLuc luminescence reporter in INS-1E cells, primary screen for activators of glucose-dependent secretion of insulin; INS-1E GLuc reporter insulin secretion, 2-3 h; activation, % at 16.6 µM; 370,000 tested, 0.61% active; AID 743287;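 active means lowest replicate activation of at least 40%, so every replicate reaches that level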;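 further: 0% = median of neutral control wells and 100% = median of IBMX positive control wells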
Rtt109 Vps75: blocks Candida albicans Rtt109/Vps75 acetyltransferase activity; 330,000 tested, 0.16% active; purified Rtt109/Vps75, ThioGlo CoA-SH fluorescence, 4 h; Q5AAJ8; inhibition, % at 34.9 µM;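 active means inhibition of at least 50% in every replicate; inconclusive means best replicate reaches 50% inhibition but some replicates fall short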
Target sequence (Q5AAJ8 whole entry, looked up): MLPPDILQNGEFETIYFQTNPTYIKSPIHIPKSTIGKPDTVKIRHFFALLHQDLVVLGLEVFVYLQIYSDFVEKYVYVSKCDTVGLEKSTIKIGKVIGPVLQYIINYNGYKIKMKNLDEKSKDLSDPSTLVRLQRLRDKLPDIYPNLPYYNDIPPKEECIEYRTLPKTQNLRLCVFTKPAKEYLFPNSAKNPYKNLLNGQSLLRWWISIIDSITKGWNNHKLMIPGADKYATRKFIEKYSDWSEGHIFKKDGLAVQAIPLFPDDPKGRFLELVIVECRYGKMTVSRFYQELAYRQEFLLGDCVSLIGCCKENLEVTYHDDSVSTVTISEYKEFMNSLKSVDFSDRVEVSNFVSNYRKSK
Cneo AK release: Cryptococcus neoformans lysis via adenylate kinase release; C. neoformans lysis, adenylate kinase release luminescence, 4 h; normalised: neutral wells 0, clomiphene wells 100; lysis activity, % at 15 µM; 360,000 tested, 0.2% active;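 active means mean lysis activity across replicates of at least 80%, whatever share of replicates individually reach that level; inactive means mean lysis activity below 80%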
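Assay system: log-phase C. neoformans yeast / Quantity: yeast cell density of 5 × 10^6 cells/mL / Medium: fresh YPD growth medium / Compound: single dose / Timing: static 4 h at 37 °C with compound, 1 h detection / Measured by: adenylate kinase release luminescence / Read-out: lysis from increased AK signal / Benchmarks: Clomiphene as positive lysis control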
Env fusion inh: inhibitors of HIV Env-mediated cell fusion; HeLa-JRFL Env/CEM21 cell fusion, luciferase; inhibition, % at 12.3 µM; AID 651610; 360,000 tested, 1.1% active;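 active means mean replicate inhibition score of at least 50 and every replicate individually at or above 50; inconclusive means only one of the two criteria met; inactive means mean below 50 and not all replicates reaching 50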;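 further: 0% = plate neutral controls and 100% = maraviroc near 300 nM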
dFosB act: mouse delta FosB homodimer activation; P13346; purified delta FosB, TAMRA-CDK5 oligo fluorescence polarization; percent of positive-control signal above neutral wells; activation, % at 25 µM; 340,000 tested, 0.99% active;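 active means mean activation above about 17%, with every replicate also reaching it, limit read from the data, passing the limit was not always enough; inconclusive means only one of the two conditions met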
Target sequence (P13346 whole entry, looked up): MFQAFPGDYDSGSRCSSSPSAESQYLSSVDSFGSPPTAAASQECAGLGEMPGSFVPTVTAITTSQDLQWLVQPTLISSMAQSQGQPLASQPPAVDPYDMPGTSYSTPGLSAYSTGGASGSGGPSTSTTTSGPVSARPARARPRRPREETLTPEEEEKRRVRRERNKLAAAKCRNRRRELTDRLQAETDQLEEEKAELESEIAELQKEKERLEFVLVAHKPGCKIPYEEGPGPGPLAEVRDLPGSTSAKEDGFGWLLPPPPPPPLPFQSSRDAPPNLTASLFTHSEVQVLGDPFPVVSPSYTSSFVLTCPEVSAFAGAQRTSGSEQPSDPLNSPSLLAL
miR-122 sensor: blocks miR-122 activity in Huh7 sensor cells | Huh7 miR-122 Renilla luciferase sensor, 48 h; neutral wells = 0, positive control = 100 | activation (reporter increase), % at 12.5 µM | 340,000 tested, 0.3% active;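 active means mean replicate activation score at least 90 and every replicate individually at or above 90; inconclusive means only one of the two criteria met; inactive means neither criterion met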;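 further: higher luciferase means less miR-122 activity so hits act as miR-122 inhibitors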
Active calls of the source: *; ? = inconclusive; nt = no result given; [ ] = another dose, or the depositor's remark. The list is not random: actives were taken first. Their share in the collection is about 2.4%.

SMILES	INS-1E GSIS act	Rtt109 Vps75	Cneo AK release	Env fusion inh	dFosB act	miR-122 sensor
CCCNC(=O)Nc1ccc2c(c1)OC[C@@H](C)N(C(=O)CC)C[C@@H](C)[C@@H](OC)CN(C)C2=O	3	nt	-1	nt	nt	-3[16.7 µM]
COc1ccccc1NC(=O)CSc1nnc(-c2ccccc2)o1	84*	-8	2	-72	0	-1
CN(C)CC(=O)N[C@@H]1CC[C@@H](CCNC(=O)Nc2ccc(C(F)(F)F)cc2)O[C@@H]1CO	27	nt	-9	0[16.7 µM]	nt	nt
Cc1nc2c(-c3ccc(F)cc3)cnn2c2c1CCC2	44*	-5	nt	-37	-11	nt
O=C(NCCCc1ccccc1)c1ccccc1	nt	8	2	nt	-2	-3
N#Cc1c(Cl)nsc1NC(=O)c1ccccc1	-26	nt	nt	60*	-10	nt
COCCCNc1nc2c(c(=O)n(Cc3ccc(Cl)cc3)c(=O)n2C)n1C	-6	-1	-3	5	-5	5
CCOc1ccc(NS(=O)(=O)c2cc(NC(=O)C3CC3)ccc2C)cc1Br	-17	-23	-1	12	-13	140*
O=C(C1CCOCC1)N1CCCC(N2CCN(c3cccc(C(F)(F)F)c3)CC2)C1 (stereo not given)	12	52*	0	7	-7	-7
COC(=O)[C@]12C[C@H](CC(=O)N3CCC(c4ccccc4)CC3)C(=O)N(CCC3=CCCCC3)C1=C[C@H](C(C)(C)C)O[C@@H]2C	nt	nt	nt	2	nt	nt
CC(C)CC#Cc1cnc2c(c1)C(=O)N([C@@H](C)CO)C[C@@H](C)[C@H](CN(C)C(=O)NC1CCCC1)O2	-18	nt	1	2[16.7 µM]	nt	0[16.7 µM]
C[C@H]1CN([C@@H](C)CO)S(=O)(=O)c2ccc(-c3cccnc3)cc2O[C@@H]1CN(C)C(=O)C1CC1	17	nt	nt	9[16.7 µM]	nt	-4[16.7 µM]
COc1ncnc2sc(-c3ccccc3)cc12	nt	-18	3	nt	-29	-1
C/C=C/c1cnc2c(c1)C(=O)N([C@@H](C)CO)C[C@H](C)[C@H](CN(C)C(=O)C1CCC1)O2	-1	nt	nt	-19[16.7 µM]	nt	7[16.7 µM]
C[C@@H]1CN([C@@H](C)CO)C(=O)c2cc(-c3cccc(F)c3)cnc2O[C@H]1CN(C)Cc1cccnc1	13	nt	2	-16[16.7 µM]	nt	-3[16.7 µM]
CC(C)NC(=O)Nc1ccc2c(c1)CC(=O)N(C)C[C@@H](C)[C@H](CN(C)C(=O)OC(C)(C)C)O2	4	nt	nt	nt	nt	nt
CCOc1ccc(CCNC(=O)Cn2cccc2C(=O)c2ccccc2)cc1OCC	21	-7	nt	3	-1	nt
O=c1ccc2cc3c([nH]c4ccc(Br)cc43)oc-2c1O	nt	129*	0	-31	-11	-4
C[C@H](CO)N1C[C@H](C)[C@@H](CN(C)C(=O)C2CC2)OCc2ccccc2-c2c(n(C)c3ccccc23)C1=O	-3	nt	0	13[16.7 µM]	nt	nt
CCN(CC)CCNc1ccc(C)c2sc3ccc(O)cc3c(=O)c12	nt	5	nt	-39	41*	-1
CC(C)NC(=O)N(C)C[C@@H]1Oc2ccc(NS(=O)(=O)c3ccc(Cl)cc3)cc2CC(=O)N([C@@H](C)CO)C[C@H]1C	-11	nt	-5	nt	nt	0[16.7 µM]
Cc1c(C(=O)Nc2nccs2)sc2nc(-c3cccs3)cc(C(F)(F)F)c12	nt	4	nt	57*	-22	-2
NNC(=O)Cn1c(-c2nonc2N)nc2ccccc21	2	-12	nt	-1	-10	nt
CC(=O)c1cccc(NC(=O)C(C)N2CCc3ccccc3C2)c1 (stereo not given)	20	0	0	0	-22	128*
C[C@@H]1CN([C@@H](C)CO)C(=O)c2cccc(NS(=O)(=O)c3ccc(F)cc3)c2O[C@@H]1CN(C)Cc1ccc(C(=O)Nc2ccccc2N)cc1	-11	nt	5	-70[16.7 µM]	nt	94*[16.7 µM]
SMILES	INS-1E GSIS act	Rtt109 Vps75	Cneo AK release	Env fusion inh	dFosB act	miR-122 sensor
COc1cccc(-c2ccc([C@H]3[C@@H](CO)N4CCCCN(Cc5cncnc5)C[C@H]34)cc2)c1	10	nt	-2	nt	nt	6[16.7 µM]
C[C@H]1CN([C@@H](C)CO)C(=O)Cc2cc(NC(=O)Cn3cnnn3)ccc2O[C@H]1CN(C)Cc1ccc(C(F)(F)F)cc1	-8	nt	4	92*[16.7 µM]	nt	-3[16.7 µM]
O=C(Nc1ccc2oc(-c3ccccc3Cl)nc2c1)c1ncn[nH]1	7	4	-1	nt	2	-9
c1ccc(Oc2ccc(-c3cc(NCCc4cccnc4)n4nccc4n3)cc2)cc1	31	nt	0	-17	nt	-4
CCOc1ncccc1C(=O)OCC(=O)c1cccs1	50*	3	1	nt	-1	-4
Cc1ccc(/C=N/Nc2cc(C)nc(NCc3ccccc3)n2)cc1	nt	9	nt	29	55*	nt
O=C(O)c1ccc(-c2ccc(/C=N/Nc3ccc([N+](=O)[O-])cc3)o2)cc1	-13	50*	nt	-10	-15	nt
Cc1onc(-c2ccccc2)c1C(=O)Nc1sc2c(c1C(N)=O)CCC2	nt	12	nt	17	-7	nt
CC=Cc1ccc2n(c1=O)C[C@H]1[C@H](CO)[C@@H](C(=O)NCCc3cn(C)cn3)N(C(=O)C3CCCC3)[C@@H]21 (mixture of isomers)	12	nt	nt	nt	nt	nt
CCCc1nnc(NC(=O)CCN2C(=O)c3ccccc3C2=O)s1	nt	-5	-18	4	19*	3
O=C(C[C@H]1C[C@@H]2c3cc(NC(=O)C4CCOCC4)ccc3O[C@@H]2[C@H](CO)O1)NCc1ccccc1	3	nt	0	83*[16.7 µM]	nt	5[16.7 µM]
CCOC(=O)C1(C)C=C(Nc2ccc(O)cc2)C(=O)N1c1ccc(O)cc1 (stereo not given)	-12	1	3	15	-13	-3
COc1ccc(/C=N/Nc2nc(-c3ccc(Cl)cc3)cc(C(F)(F)F)n2)c(OC)c1	76*	4	nt	16	-2	nt
CCOc1ccc(CCNC(=O)Cn2ccc3ccccc3c2=O)cc1OCC	50*	1	nt	0	-1	nt
CCCn1c(=S)[nH]c2cc(C(=O)N3CCCC(C(=O)OCC)C3)ccc2c1=O (stereo not given)	nt	-10	-2	84*	-11	33
Cn1c(=O)[nH]c(=O)c2c1nc(N1CCNCC1)n2Cc1ccccc1	17	-3	-2	4	-4	0
C[C@@H]1CN([C@H](C)CO)S(=O)(=O)c2ccc(-c3ccc(C(=O)N(C)C)cc3)cc2O[C@H]1CN(C)C(=O)Nc1ccccc1F	16	nt	-4	-2[16.7 µM]	nt	-7[16.7 µM]
N#Cc1ccc(C23CC4(C2)[C@H](CN(Cc2ccc(C(F)(F)F)cc2)[C@@H]4c2ccccc2)C3c2ccccc2)cc1 (stereo not given in full)	-14	-1	135*	-39	9	-11
CC(C)(c1ccccc1)c1ccc(OCC(O)CNC2CCN(Cc3ccccc3)CC2)cc1 (stereo not given)	666*	?	21	27	?	nt
C[C@@H]1CCCCO[C@H](CN(C)Cc2ccc3c(c2)OCO3)[C@H](C)CN([C@@H](C)CO)C(=O)c2cc(NC(=O)Nc3cccc4ccccc34)ccc2O1	-14	nt	3	-13[16.7 µM]	nt	-3[16.7 µM]
CCc1cc2c(=O)c(-c3nc4ccccc4n3C)c(C(C)C)oc2c(CN2CCN(C)CC2)c1O	nt	-32	-2	57*	-1	-6
